ChEMBL document CHEMBL1123352, “Anticonvulsant activity of 2- and 3-aminobenzanilides” (J Med Chem, 1986)
Calls of active or inactive are those of the source. The rule behind the calls is not given here.

How the values were obtained:
Mus musculus [1] = assay: Anticonvulsant activity against maximal electroshock (MES) induced seizures in mice 4 hours after ip administration of 600 mg/kg; A=Active; format: functional, organism-based; design: dose 600 mg/kg
How it was run: (§1)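 Male Carworth Farms No. 1 mice were dosed ip with compound in 30% polyethylene glycol 400, at 30, 100 and 300 mg/kg and sometimes 600 mg/kg, and tested 30 min and 4 h later. A drop of 0.9% saline went in the eye, then 60-cycle AC at 50 mA was given for 0.2 s via corneal electrodes. Protection meant abolition of hind limb tonic extension.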

Mus musculus [2] = assay: Anticonvulsant activity against subcutaneous pentylenetetrazole induced convulsions in mice 30 min after ip administration of 600 mg/kg.; format: functional, organism-based; design: dose 600 mg/kg
How it was run: (§2)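 Male Carworth Farms No. 1 mice were dosed ip with compound in 30% PEG 400, at 30–600 mg/kg, and read at 30 min and 4 h. Pentylenetetrazole was given at 85 mg/kg as a 0.5% solution sc in the posterior midline. Protection meant no single episode of clonic spasms lasting at least 5 s over a 30-min observation.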

Mus musculus [3] = assay: Compound was tested for toxicity by rotarod assay method in mice 30 min after ip administration of 600 mg/kg; no activity; format: organism-based; design: dose 600 mg/kg, route intraperitoneal; conditions: in vivo, 0.5 h
Mus musculus [4] = assay: Compound was tested for toxicity by rotarod assay method in mice after intraperitoneal administration after 4 hours at 600 mg/kg; no activity; format: organism-based; design: dose 600 mg/kg, route intraperitoneal; conditions: in vivo, ip
Mus musculus [5] = assay: Anticonvulsant activity against subcutaneous pentylenetetrazole induced convulsions in mice 4 hr after ip administration of 600 mg/kg.; format: functional, organism-based; design: dose 600 mg/kg; how it was run: as §2
Mus musculus [6] = assay: Anticonvulsant activity against maximal electroshock (MES) induced seizures in mice 30 minutes after ip administration of 300 mg/kg; A=Active; format: functional, organism-based; design: dose 300 mg/kg; how it was run: as §1
Mus musculus [7] = assay: Compound was tested for toxicity by rotarod assay method in mice 4 hours after ip administration at 600 mg/kg; no activity; format: organism-based; design: dose 600 mg/kg, route intraperitoneal; conditions: in vivo
Mus musculus [8] = assay: Anticonvulsant activity against maximal electroshock (MES) induced seizures in mice 4 hours after ip administration of 600 mg/kg.; format: functional, organism-based; design: dose 600 mg/kg; how it was run: as §1
Mus musculus [9] = assay: Anticonvulsant activity against maximal electroshock (MES) induced seizures in mice 30 minutes after ip administration of 600 mg/kg; NA=No activity; format: functional, organism-based; design: dose 600 mg/kg; how it was run: as §1
Mus musculus [10] = assay: Anticonvulsant activity against subcutaneous pentylenetetrazole induced convulsions in mice 4 hours after ip administration of 600 mg/kg; No=No activity; format: functional, organism-based; design: dose 600 mg/kg; how it was run: as §2
Mus musculus [11] = assay: Compound was tested for toxicity by rotarod assay method in mice 30 min after ip administration at 600 mg/kg; no activity; format: organism-based; design: dose 600 mg/kg, route intraperitoneal; conditions: in vivo, 0.5 h
Mus musculus [12] = assay: Anticonvulsant activity against maximal electroshock (MES) induced seizures in mice 4 hours after ip administration of 100 mg/kg; A=Active; format: functional, organism-based; design: dose 100 mg/kg; how it was run: as §1
[13] = Protective index measured as the ratio between TD50 and ED50; format: ADME; conditions: read-out: PI
Mus musculus [14] = assay: Compound was tested for toxicity by rotarod assay method in mice 4 hours after ip administration of 600 mg/kg; A=Active; format: organism-based; design: dose 600 mg/kg, route intraperitoneal; conditions: in vivo
Mus musculus [15] = organism: Mus musculus; assay: Anticonvulsant activity against maximal electroshock (MES)-induced seizures in mice; format: functional; how it was run: as §1
Mus musculus [16] = assay: Anticonvulsant activity against maximal electroshock (MES) induced seizures in mice 30 minutes after ip administration of 30 mg/kg; A=Active; format: functional, organism-based; design: dose 30 mg/kg; how it was run: as §1
Mus musculus [17] = assay: Compound was tested for toxicity by rotarod assay method in mice 30 min after ip administration of 600 mg/kg; A=Active; format: organism-based; design: dose 600 mg/kg, route intraperitoneal; conditions: in vivo, 0.5 h
[18] = Compound for toxicity by rotarod assay method in mice after administration; format: organism-based; conditions: mouse, in vivo
How it was run: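 Neurologic deficit was tested in male Carworth Farms No. 1 mice 30 min and 4 h after ip dosing in 30% PEG 400, at 30–600 mg/kg. Each mouse was placed on a 1-in.-diameter knurled plastic rod turning at 6 rpm. Toxicity meant failing to stay on the rod for 1 min.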

Mus musculus [19] = assay: Anticonvulsant activity against maximal electroshock (MES)-induced seizures in mice 4 hours after ip administration of 300 mg/kg; A=Active; format: functional, organism-based; design: dose 300 mg/kg; how it was run: as §1
Mus musculus [20] = assay: Anticonvulsant activity against maximal electroshock (MES) induced seizures in mice 30 minutes after ip administration of 600 mg/kg; A=Active; format: functional, organism-based; design: dose 600 mg/kg; how it was run: as §1
Mus musculus [21] = assay: Anticonvulsant activity against maximal electroshock (MES) induced seizures in mice 4 hours after ip administration of 300 mg/kg; A=Active; format: functional, organism-based; design: dose 300 mg/kg; how it was run: as §1
Mus musculus [22] = assay: Anticonvulsant activity against sc pentylenetetrazole-induced convulsions in mice 30 minutes after ip administration of 300 mg/kg; A=Active; format: functional, organism-based; design: dose 300 mg/kg; how it was run: as §2
Mus musculus [23] = assay: Anticonvulsant activity against sc pentylenetetrazole induced convulsions in mice 4 hr after ip administration of 600 mg/kg; A=Active; format: functional, organism-based; design: dose 600 mg/kg; how it was run: as §2
Mus musculus [24] = assay: Compound was tested for toxicity by rotarod assay method in mice 30 min after ip administration of 300 mg/kg; A=Active; format: organism-based; design: dose 300 mg/kg, route intraperitoneal; conditions: in vivo, 0.5 h
Mus musculus [25] = assay: Anticonvulsant activity against maximal electroshock (MES) induced seizures in mice 30 minutes after ip administration of 100 mg/kg; A=Active; format: functional, organism-based; design: dose 100 mg/kg; how it was run: as §1
Mus musculus [26] = assay: Compound was tested for toxicity by rotarod assay method in mice 4 hours after ip administration of 600 mg/kg; NA=No activity; format: organism-based; design: dose 600 mg/kg, route intraperitoneal; conditions: in vivo
Mus musculus [27] = assay: Anticonvulsant activity against sc pentylenetetrazole-induced convulsions in mice 30 minutes after ip administration of 300 mg/kg; Active; format: functional, organism-based; design: dose 300 mg/kg; how it was run: as §2
Mus musculus [28] = assay: Compound was tested for toxicity by rotarod assay method in mice 30 min after ip administration of 300 mg/kg; Active; format: organism-based; design: dose 300 mg/kg, route intraperitoneal; conditions: in vivo, 0.5 h

| Compound | Anticonvulsant activity (Mus musculus [2]) | Anticonvulsant activity (Mus musculus [5]) | Toxicity (Mus musculus [7]) | Anticonvulsant activity (Mus musculus [8]) | Anticonvulsant activity (Mus musculus [9]) | Anticonvulsant activity (Mus musculus [10]) | Toxicity (Mus musculus [11]) | Toxicity (Mus musculus [14]) | other results |
| --- | --- | --- | --- | --- | --- | --- | --- | --- | --- |
| CCc1cccc(C(C)C)c1NC(=O)c1cccc(N)c1 | inactive | inactive | – | – | – | – | – | – | Anticonvulsant activity (Mus musculus [1]): Active; Toxicity (Mus musculus [3]): Not Active; Toxicity (Mus musculus [4]): Not Active; Anticonvulsant activity (Mus musculus [6]): Active |
| CC(C)c1ccccc1NC(=O)c1ccccc1N | inactive | – | Not Active | inactive | inactive | inactive | Not Active | – | – |
| Cc1ccc(NC(=O)c2cccc(N)c2)c(C)c1 | inactive | – | Not Active | inactive | inactive | inactive | Not Active | – | – |
| Cc1ccc(C)c(NC(=O)c2ccccc2N)c1 | inactive | – | Not Active | inactive | inactive | inactive | Not Active | – | – |
| Cc1ccc(NC(=O)c2ccccc2N)cc1 | inactive | – | Not Active | inactive | inactive | inactive | Not Active | – | – |
| Cc1cccc(C)c1NC(=O)c1cccc(N)c1 | inactive | inactive | – | – | – | – | – | Active | Anticonvulsant activity (Mus musculus [12]): Active; selectivity ratio [13]: 21.1; ED50 (Mus musculus [15]): 13.5 mg/kg; Anticonvulsant activity (Mus musculus [16]): Active; Toxicity (Mus musculus [17]): Active; TD50 [18]: 285 mg/kg |
| Cc1cccc(NC(=O)c2ccccc2N)c1 | inactive | – | Not Active | inactive | inactive | inactive | Not Active | – | – |
| Cc1cccc(C(C)C)c1NC(=O)c1cccc(N)c1 | inactive | inactive | – | – | – | – | – | – | Toxicity (Mus musculus [3]): Not Active; Toxicity (Mus musculus [4]): Not Active; Anticonvulsant activity (Mus musculus [19]): Active; Anticonvulsant activity (Mus musculus [20]): Active |
| Nc1cccc(C(=O)Nc2ccccc2)c1 | – | – | – | – | – | – | – | Active | Anticonvulsant activity (Mus musculus [21]): Active; Anticonvulsant activity (Mus musculus [22]): Active; Anticonvulsant activity (Mus musculus [23]): Active; Toxicity (Mus musculus [24]): Active; Anticonvulsant activity (Mus musculus [25]): Active |
| CCc1cccc(C(C)C)c1NC(=O)c1ccccc1N | inactive | – | Not Active | inactive | inactive | inactive | Not Active | – | – |
| Cc1cccc(C)c1NC(=O)c1ccccc1N | – | inactive | – | – | – | – | – | – | Anticonvulsant activity (Mus musculus [1]): Active; Toxicity (Mus musculus [26]): Not Active; Anticonvulsant activity (Mus musculus [6]): Active; Anticonvulsant activity (Mus musculus [27]): Active; Toxicity (Mus musculus [28]): Active |
| Cc1ccc(NC(=O)c2cccc(N)c2)cc1 | inactive | inactive | – | – | – | – | – | Active | Anticonvulsant activity (Mus musculus [21]): Active; Toxicity (Mus musculus [3]): Not Active; Anticonvulsant activity (Mus musculus [6]): Active |
| Cc1ccccc1NC(=O)c1cccc(N)c1 | – | inactive | – | – | – | – | – | Active | Anticonvulsant activity (Mus musculus [21]): Active; Anticonvulsant activity (Mus musculus [22]): Active; ED50 (Mus musculus [15]): 44.7 mg/kg; Toxicity (Mus musculus [24]): Active; TD50 [18]: 109 mg/kg; Anticonvulsant activity (Mus musculus [25]): Active |
